Measurements reported in ChEMBL document CHEMBL1255444, “In vitro antibacterial activities of JNJ-Q2, a new broad-spectrum fluoroquinolone” (Antimicrob Agents Chemother, 2010).
In brackets after ≈: the same amount, converted by molar mass. Activity calls are given as the source filed them. No cut-off for these calls is given here.

Tests used:
Streptococcus pneumoniae [1] = assay: Antibacterial activity against ciprofloxacin-resistant Streptococcus pneumoniae by broth microdilution method; type: functional
In short: (§1)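 CLSI M07-A7 broth microdilution MIC. Medium was cation-adjusted Mueller-Hinton broth. For S. pneumoniae it was Mueller-Hinton supplemented with 5% lysed horse blood. CLSI quality-control strains were included as appropriate.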

Streptococcus pneumoniae [2] = assay: Antibacterial activity against Streptococcus pneumoniae isolate OC6790 assessed as log reduction in bacterial growth at 4 times MIC measured at 6 hrs by time-kill assay; type: functional
In short: (§2)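 Drug was diluted from 50× stocks made in water or acidified water. Samples were taken at 6 and 24 h and serially diluted onto TSA-5% sheep blood plates. Plates were incubated 20–24 h at 37°C in 5% CO2 before counting CFU. Log10 titer change is given relative to the starting inoculum.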

Streptococcus pneumoniae [3] = assay: Ratio of Moxifloxacin MIC90 to compound MIC90 for ciprofloxacin-resistant Streptococcus pneumoniae; type: functional
[4] = Plasma protein binding in rat infected with gram-positive bacteria; type: ADME, cell-free; settings: read-out: PPB (converted)
Staphylococcus aureus [5] = assay: Antibacterial activity against methicillin-resistant Staphylococcus aureus isolate OC15425 harboring gyrA S84L and parC S80F mutant gene by agar dilution method; type: functional
In short: (§3)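 MICs for the resistance-selection studies were determined by CLSI agar dilution on Mueller-Hinton medium. For S. pneumoniae the medium was supplemented with 5% lysed horse blood. For MRSA fluctuation-assay strains an arithmetic agar dilution scheme was used for a more precise MIC.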

Streptococcus pneumoniae [6] = assay: Antibacterial activity against Streptococcus pneumoniae isolate OC5462 assessed as log reduction in bacterial growth at 4 times MIC measured at 24 hrs by time-kill assay; type: functional; in short: as §2
Streptococcus pneumoniae [7] = assay: Antibacterial activity against Streptococcus pneumoniae isolate OC6610 assessed as log reduction in bacterial growth at 2 times MIC measured at 24 hrs by time-kill assay; type: functional; in short: as §2
Streptococcus pneumoniae [8] = assay: Antibacterial activity against Streptococcus pneumoniae isolate OC7348 assessed as log reduction in bacterial growth at 2 times MIC measured at 24 hrs by time-kill assay; type: functional; in short: as §2
Streptococcus pneumoniae [9] = assay: Antibacterial activity against Streptococcus pneumoniae isolate OC7376 assessed as log reduction in bacterial growth at 2 times MIC measured at 24 hrs by time-kill assay; type: functional; in short: as §2
Staphylococcus aureus [10] = assay: Antibacterial activity against methicillin-resistant Staphylococcus aureus isolate OC8525 harboring wild type quinolone resistance-determining region assessed as log reduction in bacterial growth at 2 times MIC measured at 24 hrs by time-kill assay; type: functional
In short: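 Overnight MRSA cultures were diluted into fresh cation-adjusted Mueller-Hinton broth to about 5 × 10^6 CFU/ml. […] Samples were plated serially diluted on trypticase soy agar, and CFU were counted after 20-24 h at 37°C. Value is the log10 decrease at 24 h from the starting inoculum; detection limit 100 CFU.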

Staphylococcus aureus [11] = assay: Antibacterial activity against methicillin-resistant Staphylococcus aureus isolate OC12501 by broth microdilution method; type: functional; in short: as §1
Streptococcus pneumoniae [12] = assay: Antibacterial activity against Streptococcus pneumoniae OC6755 harboring gyrA S81F and parC S79Y mutant gene by agar dilution method; type: functional; in short: as §3
Streptococcus pneumoniae [13] = assay: Antibacterial activity against Streptococcus pneumoniae isolate OC7348 assessed as log reduction in bacterial growth at 4 times MIC measured at 6 hrs by time-kill assay; type: functional; in short: as §2
Staphylococcus aureus [14] = assay: Antibacterial activity against methicillin-resistant Staphylococcus aureus isolate OC2838 by broth microdilution method; type: functional; in short: as §1
Streptococcus pneumoniae [15] = assay: Antibacterial activity against Streptococcus pneumoniae isolate OC6610 assessed as log reduction in bacterial growth at 4 times MIC measured at 24 hrs by time-kill assay; type: functional; in short: as §2
Escherichia coli = assay: Antibacterial activity against ciprofloxacin-susceptible, -intermediate Escherichia coli by broth microdilution method; type: functional
Haemophilus influenzae = assay: Antibacterial activity against Haemophilus influenzae by broth microdilution method; type: functional
In short: (§4)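 MICs by CLSI M07-A7 broth microdilution in cation-adjusted Mueller-Hinton medium. For S. pneumoniae the medium was supplemented with 5% lysed horse blood. CLSI quality control strains were run alongside as appropriate.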

Staphylococcus aureus [16] = assay: Antibacterial activity against methicillin-resistant Staphylococcus aureus isolate OC8530 harboring gyrA S84L and parC I143V mutant gene assessed as log reduction in bacterial growth at 2 times MIC measured at 24 hrs by time-kill assay; type: functional
In short: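 Time-kill in cation-adjusted Mueller-Hinton broth. […] Samples were taken up to 24 h, serially diluted onto TSA and counted after 20–24 h at 37°C. Result is log10 decrease at 24 h from the starting inoculum; detection limit 100 CFU.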

Streptococcus pneumoniae [17] = assay: Antibacterial activity against Streptococcus pneumoniae isolate OC6608 assessed as log reduction in bacterial growth at 2 times MIC measured at 24 hrs by time-kill assay; type: functional; in short: as §2
Serratia marcescens = assay: Antibacterial activity against Serratia marcescens by broth microdilution method; type: functional; in short: as §4
[18] = Aqueous solubility of the compound; type: physicochemical
Staphylococcus aureus [19] = assay: Antibacterial activity against methicillin-resistant Staphylococcus aureus isolate OC8532 harboring wild type quinolone resistance-determining region by agar dilution method; type: functional
In short: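 CLSI agar dilution MIC on cation-adjusted Mueller-Hinton medium. These were the MIC values used for the resistance studies, and CLSI quality-control strains were included as appropriate.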

Staphylococcus aureus [20] = assay: Antibacterial activity against methicillin-, ciprofloxacin-resistant Staphylococcus aureus by broth microdilution method; type: functional; in short: as §1
Staphylococcus aureus [21] = assay: Antibacterial activity against methicillin-susceptible Staphylococcus aureus by broth microdilution method; type: functional
Streptococcus pneumoniae [22] = assay: Antibacterial activity against Streptococcus pneumoniae isolate OC7348 assessed as log reduction in bacterial growth at 4 times MIC measured at 24 hrs by time-kill assay; type: functional; in short: as §2
Staphylococcus aureus [23] = assay: Antibacterial activity against methicillin-resistant Staphylococcus aureus isolate OC11696 by broth microdilution method; type: functional; in short: as §1
Streptococcus pneumoniae [24] = assay: Ratio of Levofloxacin MIC90 to compound MIC90 for ciprofloxacin-resistant Streptococcus pneumoniae; type: functional
Staphylococcus aureus [25] = assay: Antibacterial activity against Staphylococcus aureus […] by broth microdilution method; type: functional; in short: as §1
Streptococcus pneumoniae [26] = assay: Antibacterial activity against Streptococcus pneumoniae isolate OC6610 by broth microdilution method; type: functional; in short: as §1
[27] = Dissociation constant, pKa of the compound; type: physicochemical
Streptococcus pneumoniae [28] = assay: Antibacterial activity against multidrug resistant Streptococcus pneumoniae by broth microdilution method; type: functional, organism-based
In short: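 CLSI M07-A7 broth microdilution MIC in cation-adjusted Mueller-Hinton medium. For S. pneumoniae the medium was supplemented with 5% lysed horse blood. CLSI quality-control strains were included as appropriate.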

Streptococcus pneumoniae [29] = assay: Antibacterial activity against Streptococcus pneumoniae isolate OC6790 assessed as log reduction in bacterial growth at 2 times MIC measured at 24 hrs by time-kill assay; type: functional; in short: as §2
Streptococcus pneumoniae [30] = assay: Antibacterial activity against Streptococcus pneumoniae isolate OC6585 assessed as log reduction in bacterial growth at 2 times MIC measured at 6 hrs by time-kill assay; type: functional; in short: as §2
Providencia stuartii = assay: Ratio of Levofloxacin MIC90 to compound MIC90 for Providencia stuartii; type: functional
Streptococcus agalactiae = assay: Antibacterial activity against Streptococcus agalactiae by broth microdilution method; type: functional; in short: as §4
[31] = test system: Staphylococcus epidermidis; assay: Antibacterial activity against methicillin-susceptible Staphylococcus epidermidis by broth microdilution method; type: functional

**Q.** With `COc1c(N2CCC/C(=C(\F)CN)C2)c(F)cc2c(=O)c(C(=O)O)cn(C3CC3)c12` [ACORAFLOXACIN] as the compound, how does the MIC50 (Streptococcus pneumoniae [1]) read?
**A.** 0.12 µg/mL (≈ 0.286 µM)

**Q.** What about the MIC90 (Streptococcus pneumoniae [1]) of the same compound?
**A.** 0.25 µg/mL (≈ 0.596 µM)

**Q.** What about the deltalog10CFU/ml (Streptococcus pneumoniae [2]) of the same compound?
**A.** 3.6

**Q.** And the Ratio (Streptococcus pneumoniae [3])?
**A.** 9

**Q.** What about the fraction unbound [4] of the same compound?
**A.** 0.44

**Q.** What about the MIC (Staphylococcus aureus [5]) of the same compound?
**A.** 0.12 µg/mL (≈ 0.286 µM)

**Q.** And the deltalog10CFU/ml (Streptococcus pneumoniae [6])?
**A.** 6.8

**Q.** And the deltalog10CFU/ml (Streptococcus pneumoniae [7])?
**A.** 5

**Q.** And the deltalog10CFU/ml (Streptococcus pneumoniae [8])?
**A.** 7

**Q.** What about the deltalog10CFU/ml (Streptococcus pneumoniae [9]) of the same compound?
**A.** 6.8

**Q.** What about the deltalog10CFU/ml (Staphylococcus aureus [10]) of the same compound?
**A.** 5.1

**Q.** What about the MIC (Staphylococcus aureus [11]) of the same compound?
**A.** 0.06 µg/mL (≈ 0.143 µM)

**Q.** What about the MIC (Streptococcus pneumoniae [12]) of the same compound?
**A.** 0.12 µg/mL (≈ 0.286 µM)

**Q.** What about the deltalog10CFU/ml (Streptococcus pneumoniae [13]) of the same compound?
**A.** 3.6

**Q.** What about the MIC (Staphylococcus aureus [14]) of the same compound?
**A.** 0.25 µg/mL (≈ 0.596 µM)

**Q.** What about the deltalog10CFU/ml (Streptococcus pneumoniae [15]) of the same compound?
**A.** 6.9

**Q.** What about the MIC50 (Escherichia coli) of the same compound?
**A.** 0.06 µg/mL (≈ 0.143 µM)

**Q.** And the MIC90 (Escherichia coli)?
**A.** 0.25 µg/mL (≈ 0.596 µM)

**Q.** What about the MIC (Haemophilus influenzae) of the same compound?
**A.** 0.008 µg/mL (≈ 0.0191 µM)

**Q.** What about the MIC50 (Haemophilus influenzae) of the same compound?
**A.** 0.008 µg/mL (≈ 0.0191 µM)

**Q.** What about the MIC90 (Haemophilus influenzae) of the same compound?
**A.** 0.015 µg/mL (≈ 0.0358 µM)

**Q.** And the deltalog10CFU/ml (Staphylococcus aureus [16])?
**A.** 6.3

**Q.** What about the deltalog10CFU/ml (Streptococcus pneumoniae [17]) of the same compound?
**A.** 5.8

**Q.** And the MIC50 (Serratia marcescens)?
**A.** 0.5 µg/mL (≈ 1.19 µM)

**Q.** What about the MIC90 (Serratia marcescens) of the same compound?
**A.** 1 µg/mL (≈ 2.38 µM)

**Q.** And the solubility [18]?
**A.** 4520 µg/mL (≈ 10800 µM)

**Q.** What about the MIC (Staphylococcus aureus [19]) of the same compound?
**A.** 0.008 µg/mL (≈ 0.0191 µM)

**Q.** What about the MIC50 (Staphylococcus aureus [20]) of the same compound?
**A.** 0.25 µg/mL (≈ 0.596 µM)

**Q.** What about the MIC90 (Staphylococcus aureus [20]) of the same compound?
**A.** 0.25 µg/mL (≈ 0.596 µM)

**Q.** And the MIC50 (Staphylococcus aureus [21])?
**A.** 0.015 µg/mL (≈ 0.0358 µM)

**Q.** And the MIC90 (Staphylococcus aureus [21])?
**A.** 0.015 µg/mL (≈ 0.0358 µM)

**Q.** What about the deltalog10CFU/ml (Streptococcus pneumoniae [22]) of the same compound?
**A.** 6.5

**Q.** What about the MIC (Staphylococcus aureus [23]) of the same compound?
**A.** 0.06 µg/mL (≈ 0.143 µM)

**Q.** And the Ratio (Streptococcus pneumoniae [24])?
**A.** 9

**Q.** And the MIC50 (Staphylococcus aureus [25])?
**A.** 0.12 µg/mL (≈ 0.286 µM)

**Q.** What about the MIC90 (Staphylococcus aureus [25]) of the same compound?
**A.** 0.25 µg/mL (≈ 0.596 µM)

**Q.** What about the MIC (Streptococcus pneumoniae [26]) of the same compound?
**A.** 0.5 µg/mL (≈ 1.19 µM)

**Q.** And the pKa [27]?
**A.** 6.13

**Q.** And the Activity (Streptococcus pneumoniae [28])?
**A.** Active

**Q.** What about the deltalog10CFU/ml (Streptococcus pneumoniae [29]) of the same compound?
**A.** 7.2

**Q.** What about the deltalog10CFU/ml (Streptococcus pneumoniae [30]) of the same compound?
**A.** 3.9

**Q.** What about the Ratio (Providencia stuartii) of the same compound?
**A.** 16

**Q.** And the MIC50 (Streptococcus agalactiae)?
**A.** 0.015 µg/mL (≈ 0.0358 µM)

**Q.** What about the MIC90 (Streptococcus agalactiae) of the same compound?
**A.** 0.015 µg/mL (≈ 0.0358 µM)

**Q.** What about the MIC50 [31] of the same compound?
**A.** 0.015 µg/mL (≈ 0.0358 µM)

**Q.** And the MIC90 [31]?
**A.** 0.015 µg/mL (≈ 0.0358 µM)
